Compound activity from PubChem BioAssay.
MrgX1 PAM – allosterically activates human MrgX1 receptor signaling; Q96LB2; MrgX1-HEK293, Fluo-4 calcium flux, FDSS; hits give high values; B-score at 10 µM; 310,000 compounds, 0.63% hits;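 active means plate-corrected calcium response at least 3 library SD above typical, normal starting fluorescence, not activating the receptor alone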;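 further: compound read alongside a low EC10 to EC30 dose of BAM8-22 agonist; peak minus trough fluorescence over baseline measured at the second addition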
Target sequence (Q96LB2 whole entry, looked up): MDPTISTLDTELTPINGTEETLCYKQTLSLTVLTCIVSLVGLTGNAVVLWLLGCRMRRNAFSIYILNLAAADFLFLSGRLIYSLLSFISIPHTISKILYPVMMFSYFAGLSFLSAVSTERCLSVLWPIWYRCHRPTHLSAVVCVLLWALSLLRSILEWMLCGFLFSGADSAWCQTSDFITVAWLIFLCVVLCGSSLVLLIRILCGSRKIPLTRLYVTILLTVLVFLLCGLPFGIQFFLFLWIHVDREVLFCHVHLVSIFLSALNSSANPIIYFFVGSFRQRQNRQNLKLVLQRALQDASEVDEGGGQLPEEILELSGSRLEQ
MrgX1 antagonist – blocks BAM8-22 activation of human MrgX1 receptor | Q96LB2 | MRGX1-HEK293 calcium flux, Fluo-4, BAM8-22 antagonism; hits give low values | B-score at 10 µM | 310,000 compounds, 1.3% hits | AID 588676;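 active means calcium-response B-score plate-corrected more than 3 library SD below zero, starting fluorescence within 5 deviations, no agonist response on first addition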;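 further: peak minus trough fluorescence over baseline after final BAM8-22 challenge near maximal dose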
RGS4 act – potentiators or activators of RGS4; HEK293 M3R/inducible RGS4, carbachol calcium flux Fluo4; hits give low values; B-score at 10 µM; 310,000 compounds, 0.92% hits;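 active means B-score of the integrated calcium signal more than 4 SD below the library mean, with starting fluorescence not abnormally high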;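 further: negative B-score means reduced calcium response which marks RGS4 activation or potentiation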
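test system = HEK293 cells with stable M3R and inducible RGS4 | schedule = recording 10 s baseline at 1 Hz, 100 s post-agonist | technique = Fluo4-AM (2 µM) calcium-flux fluorescence, kinetic read | measure = Agonist-evoked peak-minus-minimum fluorescence over baseline, integrated ratio, B score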
MrgX1 agonist – human MrgX1 receptor agonism, primary screen. MrgX1-HEK293 cells, Fluo-4 calcium fluorescence, agonist mode; hits give high values. 310,000 compounds, 0.44% hits. B-score at 10 µM. AID 588627. Q96LB2;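 active means calcium response B-score plate-corrected fluorescence ratio at least 3 library SD, with starting fluorescence B-score inside 5 SD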
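Material: HEK293 cells stably expressing human MrgX1 receptor | Quantity: 15,000 cells per well | Times: Cells plated overnight, dye loaded 0.5 h 37 °C, 0.5 h room temperature | Measured by: Kinetic Fluo-4 NW fluorescence of intracellular calcium | Control set: Positive and negative controls per plate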
RGS4 inh – inhibitors of human RGS4 | HEK293 M3R/RGS4 inducible, Fluo-4 calcium flux; hits give high values; triggered by carbachol at its EC20 | B-score at 10 µM | 310,000 compounds, 0.45% hits | AID 463165;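 active means B-score, a plate-corrected calcium signal, over three deviations above library mean, with baseline fluorescence within five deviations of library mean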;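 further: RGS4 expression induced by doxycycline in cells with stable M3 receptor; B-score is computed from the integrated fluorescence ratio over baseline after carbachol; higher B-score means a larger calcium signal and so more RGS4 inhibition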
Target sequence (P49798 whole entry, looked up): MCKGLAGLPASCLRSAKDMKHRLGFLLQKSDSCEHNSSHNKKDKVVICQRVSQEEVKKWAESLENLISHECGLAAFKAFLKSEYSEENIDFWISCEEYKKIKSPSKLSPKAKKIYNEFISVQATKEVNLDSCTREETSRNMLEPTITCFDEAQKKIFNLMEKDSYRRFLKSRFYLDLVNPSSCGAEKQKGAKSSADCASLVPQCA
RGS4 block valid – RGS4 inhibitor validation. 1,700 compounds, 65% hits. HEK293 M3R/RGS4, carbachol calcium Fluo-4 fluorescence; carbachol added at its EC20; 0 = buffer wells, 100 = carbachol control. calcium response, % at 10 µM. shares compounds with RGS4 inh;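 active means duplicate-averaged calcium response above the buffer-only control mean plus 5 SD of those controls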;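 further: integrated fluorescence ratio F max minus min over baseline F0; higher response in RGS4-induced cells means RGS4 inhibition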
RGS4 uninduced – non-induced cell nonspecific activity of RGS4 inhibitors | 1,900 compounds, 20% hits | activity (percent), % at 10 µM | HEK293 M3R non-induced, carbachol calcium Fluo-4; submaximal (EC20) carbachol stimulus; buffer wells 0%, carbachol control wells 100% | shares compounds with RGS4 inh; call rule not given here;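 further: RGS4 induction absent so cells express M3R without RGS4; higher means more calcium signal and flags a non-specific hit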
M3R basal Ca ctr – signal in non-induced cells without carbachol, RGS4 inhibitor counter-screen; shares compounds with RGS4 inh; HEK293 M3R/RGS4 non-induced, Fluo-4 calcium, no carbachol; normalised: buffer wells 0%, carbachol wells 100%; calcium response (agonist-mode artifact), % at 10 µM; 1,900 compounds, 22% hits; AID 493001;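 active means duplicate-averaged calcium rise in uninduced cells above buffer wells' mean plus 5 SD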
* = called active by the depositor. Shown are actives, neighbours in structure and some others; about 3.5% of the full set was active somewhere.

For O=C(/C=C/c1cccnc1)c1cc(F)ccc1O the results were MrgX1 PAM inactive, MrgX1 antagonist inactive, RGS4 act inactive, MrgX1 agonist inactive, RGS4 inh 5*, RGS4 block valid 22%*, RGS4 uninduced 72%* and M3R basal Ca ctr inactive.
For O=[N+]([O-])/C=C/c1cn(Cc2ccccc2)c2ccccc12 the results were MrgX1 PAM inactive, MrgX1 antagonist inactive, RGS4 act inactive, MrgX1 agonist inactive, RGS4 inh 16*, RGS4 block valid 35%*, RGS4 uninduced inactive and M3R basal Ca ctr 88%*.
For Cc1ccc(NC(=O)NC(=O)CSc2nnc(-c3ccc(Cl)cc3Cl)n2N)c(C)c1 the results were MrgX1 PAM inactive, MrgX1 antagonist inactive, RGS4 act inactive, MrgX1 agonist inactive, RGS4 inh 5.2*, RGS4 block valid inactive, RGS4 uninduced inactive and M3R basal Ca ctr inactive.
Screening COCCNC(=O)Cn1nc(C)c([N+](=O)[O-])c1C returned MrgX1 PAM inactive, MrgX1 antagonist inactive, RGS4 act inactive, MrgX1 agonist inactive and RGS4 inh inactive.
`CC(=O)Oc1ccc2ccccc2c1C(NC(=O)Cc1ccccc1)c1ccccc1` (stereo not drawn) gave MrgX1 PAM inactive, MrgX1 antagonist inactive, RGS4 act inactive, MrgX1 agonist inactive, RGS4 inh 5.5*, RGS4 block valid 14%*, RGS4 uninduced 30%* and M3R basal Ca ctr inactive.
For Cc1cccnc1NC(=O)C1c2ccccc2Oc2ccccc21 the results were MrgX1 PAM inactive, MrgX1 antagonist inactive, RGS4 act inactive, MrgX1 agonist inactive, RGS4 inh 8.2*, RGS4 block valid 10%*, RGS4 uninduced inactive and M3R basal Ca ctr inactive.
`COc1cc(C(C[N+](=O)[O-])c2c(N)n(C)c(=O)n(C)c2=O)ccc1O` (stereo not drawn) gave MrgX1 PAM inactive, MrgX1 antagonist inactive, RGS4 act inactive, MrgX1 agonist inactive, RGS4 inh 5.2*, RGS4 block valid 20%*, RGS4 uninduced inactive and M3R basal Ca ctr 8.0%*.
COc1ccc(NC(=O)/C(Cl)=C(/Cl)S(=O)Cc2ccccc2)cn1 (stereo not drawn) was read as MrgX1 PAM inactive, MrgX1 antagonist inactive, RGS4 act inactive, MrgX1 agonist inactive, RGS4 inh 27*, RGS4 block valid 46%*, RGS4 uninduced inactive and M3R basal Ca ctr inactive.
COc1ccc(Nc2nc(N3CCOCC3)nc(N3CCOCC3)n2)c(OC)c1 was read as MrgX1 PAM inactive, MrgX1 antagonist inactive, RGS4 act inactive, MrgX1 agonist inactive, RGS4 inh inactive, RGS4 block valid inactive, RGS4 uninduced inactive and M3R basal Ca ctr inactive.
Screening Cc1ccc(SCc2[nH]nc3c2C2(C(=O)Nc4ccc([N+](=O)[O-])cc42)C(C#N)=C(N)O3)cc1 (stereo not drawn) returned MrgX1 PAM inactive, MrgX1 antagonist inactive, RGS4 act inactive, MrgX1 agonist inactive, RGS4 inh 6.1*, RGS4 block valid inactive, RGS4 uninduced inactive and M3R basal Ca ctr inactive.
`N#Cc1c(-c2ccccc2)c(-c2ccccc2)nn(CC(=O)NNC(=O)Nc2ccccc2)c1=O` gave MrgX1 PAM inactive, MrgX1 antagonist inactive, RGS4 act inactive, MrgX1 agonist inactive, RGS4 inh inactive, RGS4 block valid inactive, RGS4 uninduced inactive and M3R basal Ca ctr inactive.
C=CCOc1ccc(C(=O)/C=C2/C(=O)Nc3ccccc32)cc1 was read as MrgX1 PAM inactive, MrgX1 antagonist inactive, RGS4 act inactive, MrgX1 agonist inactive, RGS4 inh 4.7*, RGS4 block valid 14%*, RGS4 uninduced 37%* and M3R basal Ca ctr inactive.
`Cc1ccc(C(=O)C2CCN(CC(=O)Nc3nc(C)cs3)CC2)cc1` gave MrgX1 PAM inactive, MrgX1 antagonist inactive, RGS4 act inactive, MrgX1 agonist inactive and RGS4 inh inactive.
`O=C(/C=C/c1ccc([N+](=O)[O-])cc1)c1ccco1` gave MrgX1 PAM inactive, MrgX1 antagonist inactive, RGS4 act inactive, MrgX1 agonist inactive, RGS4 inh 11*, RGS4 block valid 12%*, RGS4 uninduced inactive and M3R basal Ca ctr inactive.
Screening CC1(C)CC(=O)c2sc(NC(=O)CCS(=O)(=O)c3ccccc3)nc2C1 returned MrgX1 PAM inactive, MrgX1 antagonist inactive, RGS4 act inactive, MrgX1 agonist inactive, RGS4 inh 4.7*, RGS4 block valid 7.5%*, RGS4 uninduced inactive and M3R basal Ca ctr inactive.
Screening COc1cccc(-c2nc(C=O)cs2)c1 returned MrgX1 PAM inactive, MrgX1 antagonist inactive, RGS4 act inactive, MrgX1 agonist inactive, RGS4 inh 5*, RGS4 block valid 5.0%*, RGS4 uninduced inactive and M3R basal Ca ctr inactive.
`CN(C)S(=O)(=O)c1ccc(C(=O)NCCN2C(=O)S/C(=C\c3cccnc3)C2=O)cc1` gave MrgX1 PAM inactive, MrgX1 antagonist inactive, RGS4 act inactive, MrgX1 agonist inactive and RGS4 inh inactive.
O=C(C1CCC(CNS(=O)(=O)c2cccs2)CC1)N1CCN(c2ccc(Cl)cc2)CC1 (stereo not drawn) was read as MrgX1 PAM inactive, MrgX1 antagonist inactive, RGS4 act inactive, MrgX1 agonist inactive and RGS4 inh inactive.
Screening CCCCC1=CC2=C(c3ccco3)C(=O)C(C)(OC(=O)c3ccc(OC)cc3)C(=O)C2=CN1CCOC (stereo not drawn) returned MrgX1 PAM inactive, MrgX1 antagonist inactive, RGS4 act inactive, MrgX1 agonist inactive, RGS4 inh 4.9*, RGS4 block valid 22%*, RGS4 uninduced 34%* and M3R basal Ca ctr inactive.
For Cc1ccc(/C=C/c2nc3ccccc3[nH]2)o1 the results were MrgX1 PAM inactive, MrgX1 antagonist inactive, RGS4 act inactive, MrgX1 agonist inactive, RGS4 inh 14*, RGS4 block valid inactive, RGS4 uninduced inactive and M3R basal Ca ctr inactive.
`CC(=O)NC(c1cccc([N+](=O)[O-])c1)c1c(OC(C)=O)ccc2ccccc12` (stereo not drawn) gave MrgX1 PAM inactive, MrgX1 antagonist inactive, RGS4 act inactive, MrgX1 agonist inactive and RGS4 inh inactive.
Cc1ccc(-c2cn(-c3ccccc3)c(SCC(N)=O)n2)cc1C was read as MrgX1 PAM inactive, MrgX1 antagonist inactive, RGS4 act inactive, MrgX1 agonist inactive, RGS4 inh 4.7*, RGS4 block valid 9.5%*, RGS4 uninduced inactive and M3R basal Ca ctr inactive.
For CC(C)N(C(=O)C[n+]1ccsc1N)c1ccccc1 the results were MrgX1 PAM inactive, MrgX1 antagonist inactive, RGS4 act inactive, MrgX1 agonist inactive and RGS4 inh inactive.
